Experimental data reported in ChEMBL document CHEMBL4414568, “Development of Novel Irreversible Pyruvate Kinase M2 Inhibitors” (J Med Chem, 2019).
Active and inactive are the calls of the source. The calls are words filed in the database; no cut-off is given here.

Key:
MCF7 = assay: Antiproliferative activity against human MCF7 cells assessed as reduction in cell viability incubated for 24 hrs by MTT assay; format: functional, cell-based; details: MCF7, 24 h
Method in brief: (§1)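 Cells seeded at 3,500 per well in 10% FBS and left overnight, then exposed to test agent or vehicle in 5% FBS for 24 h. MTT added for 1 h, then medium swapped for DMSO and absorbance read at 560 nm. Viability given as percent of vehicle-treated control. Run in triplicate.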

MDA-MB-231 = assay: Antiproliferative activity against human MDA-MB-231 cells assessed as reduction in cell viability incubated for 24 hrs by MTT assay; format: functional, cell-based; details: MDA-MB-231, 24 h; method in brief: as §1
Pyruvate kinase PKM [1] = target: T1, Pyruvate kinase PKM (Homo sapiens, UniProt P14618); assay: Inhibition of PKM2 in human PC9 cells assessed as reduction in beta-catenin phosphorylation incubated for 24 hrs by Western blot analysis; format: cell-based
Method in brief: (§2)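 PC-9 cells seeded at 5 × 10^5 cells/mL; after 24 h given 0–1 µM compound or DMSO for 24 h. Lysates run on 10% SDS-PAGE, transferred to nitrocellulose, probed for PKM2, EGFR, p-STAT3, STAT3, p-β-catenin, β-catenin and β-actin with HRP secondaries, ECL detection.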

[2] = target: T2, Malate dehydrogenase, mitochondrial (Homo sapiens) (UniProt P40926); assay: Binding affinity to MDHM in human PC9 cells incubated for 1 hr by ABPP-SILAC assay; format: cell-based
T2 sequence (whole entry): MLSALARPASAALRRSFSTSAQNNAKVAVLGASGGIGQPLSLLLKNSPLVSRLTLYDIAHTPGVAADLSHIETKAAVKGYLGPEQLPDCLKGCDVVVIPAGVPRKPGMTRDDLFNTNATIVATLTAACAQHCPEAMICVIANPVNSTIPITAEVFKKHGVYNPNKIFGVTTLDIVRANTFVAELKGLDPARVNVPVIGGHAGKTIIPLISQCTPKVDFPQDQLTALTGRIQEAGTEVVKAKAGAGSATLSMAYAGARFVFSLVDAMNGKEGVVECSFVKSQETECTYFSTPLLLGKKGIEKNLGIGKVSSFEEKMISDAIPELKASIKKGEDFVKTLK
Method in brief: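 PC-9 cells passaged at least six times in SILAC DMEM with 10% dialyzed FBS plus 100 µg/mL light or 13C/15N-labeled Arg/Lys. Heavy cells got ABPP probe (1 µM) and light cells DMSO, 1 h at 37 °C. Cells mixed 1:1, sonicated, spun at 100,000g, protein normalized to 1 mg/mL. Click biotin-azide, streptavidin bead pulldown 16 h at 4 °C, SDS-PAGE, on-bead trypsin digestion, LC-MS/MS.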

Mus musculus [3] = assay: In vivo inhibition of PKM2 in human PC9 cells xenografted in athymic nude mouse assessed as reduction in STAT3 expression at 10 mg/kg, ip administered once daily for 25 days measured post-last dose by Western blot analysis; format: functional, organism-based
Method in brief: (§3)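 Tumors from PC-9 xenograft nude mice given 10 mg/kg i.p. daily or vehicle for 25 days (n = 8 per group) were lysed for Western blots of PKM2, EGFR, Stat3 and β-catenin. Bands quantified by ImageJ and normalized to GAPDH.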

PC-9 [4] = assay: Antitumor activity against human PC9 cells xenografted in athymic nude mouse assessed as reduction in tumor volume at 10 mg/kg, ip administered once daily for 25 days measured post-last dose; format: functional, organism-based
Method in brief: (§4)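 Female nude mice, 6 weeks old, given s.c. 1 × 10^6 PC-9 cells in Matrigel (1:1). From day 7, once-daily i.p. vehicle or 10 mg/kg compound in sterile water with 0.5% methylcellulose and 0.1% Tween-80, n = 8 per group, for 25 days. Tumor volume and body weight followed, tumors weighed at end.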

PC-9 [5] = assay: Antitumor activity against human PC9 cells xenografted in athymic nude mouse assessed as reduction in tumor growth at 10 mg/kg, ip administered once daily for 25 days measured post-last dose by caliper method; format: functional, organism-based; method in brief: as §4
NCI-H1975 = assay: Antiproliferative activity against human NCI-H1975 cells harboring EGFR mutant assessed as reduction in cell viability incubated for 24 hrs by MTT assay; format: functional, cell-based; details: NCI-H1975, 24 h; method in brief: as §1
Pyruvate kinase PKM [6] = target: T1, Pyruvate kinase PKM; assay: Inhibition of PKM2 in human PC9 cells assessed as reduction in beta-catenin phosphorylation at 0.5 uM incubated for 24 hrs by Western blot analysis; format: cell-based; method in brief: as §2
Pyruvate kinase PKM [7] = target: T1, Pyruvate kinase PKM; assay: Binding affinity to recombinant human N-terminal His6-tagged PKM2 expressed in Escherichia coli BL21 (DE3) assessed as Cys326-adduct formation by NanoLC-MS/MS analysis
Method in brief: (§5)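 In-house His-tag PKM2 from E. coli BL21(DE3), purified by Ni-NTA then Superdex 200, treated with compound. Reduced with 30 mM DTT at 37 °C for 1 h, alkylated with 30 mM iodoacetamide for 1 h in the dark, trypsin 1:30 w/w overnight at 37 °C. Digests from 6 experiments pooled, 48 nanoLC-MS/MS runs in data-dependent mode, Orbitrap MS1.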

Pyruvate kinase PKM [8] = target: T1, Pyruvate kinase PKM; assay: Inhibition of PKM2 in human PC9 cells assessed as down regulation of EGFR expression incubated for 24 hrs by Western blot analysis; format: cell-based; method in brief: as §2
Mus musculus [9] = assay: In vivo inhibition of PKM2 in human PC9 cells xenografted in athymic nude mouse assessed as reduction in PKM2 expression at 10 mg/kg, ip administered once daily for 25 days measured post-last dose by Western blot analysis; format: functional, organism-based; method in brief: as §3
PC-3 = assay: Antiproliferative activity against human PC3 cells assessed as reduction in cell viability incubated for 24 hrs by MTT assay; format: functional, cell-based; details: PC-3, 24 h; method in brief: as §1
Pyruvate kinase PKM [10] = target: T1, Pyruvate kinase PKM; assay: Inhibition of PKM2 in human PC9 cells assessed as reduction in STAT3 expression incubated for 24 hrs by Western blot analysis; format: cell-based; method in brief: as §2
Pyruvate kinase PKM [11] = target: T1, Pyruvate kinase PKM; assay: Inhibition of N-(4-(3-(3-(Methylamino)-3-oxopropyl)-5-(4'-(prop-2-yn-1-yloxy)-[1,1'-biphenyl]-4-yl)-1H-pyrazol-1-yl)phenyl)propiolamide binding to PKM2 in human PC9 cells at 1 uM preincubated for 1 hr followed by probe addition and measured after 1 hr by Western blot analysis; format: cell-based
Method in brief: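 PC-9 cells pretreated with 1 µM compound or DMSO for 1 h, then alkyne probe added at 0.5, 1 or 2 µM for 1 h at 37 °C. Lysates put through Cu-catalysed click with biotin-azide, streptavidin beads 16 h at 4 °C, washes with 0.5% SDS/PBS, 10% SDS-PAGE and PKM2 Western blot.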

Pyruvate kinase PKM [12] = target: T1, Pyruvate kinase PKM; assay: Inhibition of PKM2 in human PC9 cells assessed as decrease in extracellular acidification rate preincubated for 4 hrs followed by glucose/oligomycin/2-DG addition and measured after 1 hr by seahorse XFe96 analyser based assay; format: cell-based
Method in brief: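 PC-9 cells, 5 × 10^4 per well, seeded 24 h ahead, then treated with DMSO or compound at 0.25, 0.5 or 1 µM for 4 h at 37 °C. Cells held 1 h without CO2 in glycolysis medium. Seahorse glycolysis stress test with serial injections of 10 mM glucose, oligomycin and 50 mM 2-DG; ECAR and OCR recorded together. Six wells per point.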

Mus musculus [13] = assay: In vivo inhibition of PKM2 in human PC9 cells xenografted in athymic nude mouse assessed as reduction in EGFR expression at 10 mg/kg, ip administered once daily for 25 days measured post-last dose by Western blot analysis; format: functional, organism-based; method in brief: as §3
Pyruvate kinase PKM [14] = target: T1, Pyruvate kinase PKM; assay: Binding affinity to recombinant human N-terminal His6-tagged PKM2 expressed in Escherichia coli BL21 (DE3) assessed as Cys317-adduct formation by NanoLC-MS/MS analysis; method in brief: as §5

T1 sequence (P14618 2-531 limits assumed): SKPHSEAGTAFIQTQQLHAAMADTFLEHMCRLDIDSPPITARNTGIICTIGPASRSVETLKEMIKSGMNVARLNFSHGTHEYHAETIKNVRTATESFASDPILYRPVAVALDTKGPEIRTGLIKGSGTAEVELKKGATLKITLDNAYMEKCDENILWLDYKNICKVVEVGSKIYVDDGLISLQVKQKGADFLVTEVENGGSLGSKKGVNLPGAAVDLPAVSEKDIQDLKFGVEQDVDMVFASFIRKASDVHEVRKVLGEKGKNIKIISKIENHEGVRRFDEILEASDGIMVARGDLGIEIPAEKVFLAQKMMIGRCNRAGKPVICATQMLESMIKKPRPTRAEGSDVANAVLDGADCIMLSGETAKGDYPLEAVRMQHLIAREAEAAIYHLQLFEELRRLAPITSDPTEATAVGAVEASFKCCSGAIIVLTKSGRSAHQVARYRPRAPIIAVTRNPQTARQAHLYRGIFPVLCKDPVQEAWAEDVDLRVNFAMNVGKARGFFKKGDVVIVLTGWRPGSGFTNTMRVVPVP

IC50 (MCF7): 1 µM | IC50 (MDA-MB-231): 0.1 µM | inhibition (Pyruvate kinase PKM [1]): Dose-dependent effect | Activity [2]: Active | IC50 (NCI-H1975): 1 µM | inhibition (Pyruvate kinase PKM [6]): inactive | Activity (Pyruvate kinase PKM [7]): Active | inhibition (Pyruvate kinase PKM [8]): Dose-dependent effect | IC50 (PC-3): 0.6 µM | inhibition (Pyruvate kinase PKM [10]): Dose-dependent effect | inhibition (Pyruvate kinase PKM [11]): Active | inhibition (Pyruvate kinase PKM [12]): Dose-dependent effect | Activity (Pyruvate kinase PKM [14]): Active
SMILES: C#CC(=O)Nc1ccc(-n2nc(CCC(=O)NC)cc2-c2ccc(-c3ccc(C(F)(F)F)cc3)cc2)cc1
inhibition (Mus musculus [3]): Active | Activity (PC-9 [4]): Active | Activity (PC-9 [5]): Active | inhibition (Mus musculus [9]): Active | inhibition (Mus musculus [13]): Active
